Reference: the array DNA melting data of Ke et al. (doi:10.1101/2024.01.08.574731)

What was measured:
[1] = folding enthalpy; higher = less favourable; fluorescence melt of hairpins on a sequencing array, two-state fit; details: sodium 0.088 M
How it was run: (§1)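 Two-state fits, bootstrapped, provided melting temperature and folding enthalpy from Cy3 fluorescence normalised to pre-quench Cy3 and to control constructs. Library hairpins with annealed Cy3 and quencher oligos were imaged on a sequenced MiSeq flow cell in 50 mM Na-HEPES pH 8.0, 25 mM NaCl, at 2.5 °C intervals up to 60 °C. Four replicates were combined with inverse-variance weighting. A 9.35 °C upward shift was applied to fitted temperatures to match UV melts.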

[2] = melting temperature; fluorescence melt of hairpins on a sequencing array, two-state fit, raised by 9.35 °C to match UV melts; details: sodium 0.088 M
How it was run: as §1

Sequence	folding enthalpy [1]	Tm [2]
GAAGACGAAAGTCTTTC ((((((....))).)))	-13.1 kcal/mol	48.1 °C
GAAGACGAAAGTCTTTTC ((((((....)))..)))	-13.4 kcal/mol	47.1 °C
GAAGACGGAAACGTCTTC (((((((....)))))))	-41.5 kcal/mol	64.5 °C
GAAGAGACGAAAGTCTTC (((..(((....))))))	-9.13 kcal/mol	30.6 °C
GAAGAGCGAAAGCTATTC (((.(((....))).)))	-31 kcal/mol	50 °C
GAAGAGCGAAAGCTTTTC (((.(((....))).)))	-24.1 kcal/mol	44.7 °C
GAAGAGGAAACTCTTC ((((((....))))))	-34.2 kcal/mol	48.3 °C
GAAGAGGCGAAAGCCTTC (((..(((....))))))	-8.73 kcal/mol	33.2 °C
GAAGAGGGAAACCCCTTC ((((.((....)).))))	-21.2 kcal/mol	35.7 °C
GAAGATGCGAAAGCATTC (((..(((....))))))	-10.7 kcal/mol	29.9 °C
GAAGATGGAAACGTCTTC (((((.(....).)))))	-33.9 kcal/mol	43.2 °C
GAAGCAGAAATGCTTC ((((((....))))))	-35.3 kcal/mol	54.5 °C
GAAGCAGGAAACTGCTCC (.(((((....))))).)	-12.6 kcal/mol	41.3 °C
GAAGCAGGAAACTGCTTC (((((((....)))))))	-39.9 kcal/mol	62.2 °C
GAAGCCGAAAGGCGATTC ((((((....)))..)))	-14.9 kcal/mol	58 °C
GAAGCCGAAAGGCGTTC ((((((....))).)))	-8.99 kcal/mol	46.7 °C
GAAGCCGAAAGGCTATTC ((((((....)))..)))	-8.63 kcal/mol	33.7 °C
GAAGCCGAAAGGCTTTTC ((((((....)))..)))	-12 kcal/mol	54.7 °C
GAAGCCGGAAACGGCCTC ((.((((....)))).))	-10 kcal/mol	39.2 °C
GAAGCGGGAAACCGTTTC (((.(((....))).)))	-28.2 kcal/mol	47.1 °C
GAAGCTGGAAACAACTTC ((((.((....)).))))	-24.2 kcal/mol	34.9 °C
GAAGCTGGAAACAGCTCC (.(((((....))))).)	-13.7 kcal/mol	39 °C
GAAGGAGCGAAAGCTTTC (((..(((....))))))	-9.13 kcal/mol	28.4 °C

Sequence	folding enthalpy [1]	Tm [2]
GAAGGCCCGAAAGGGTTC (((..(((....))))))	-17.4 kcal/mol	25.5 °C
GAAGGCCGAAAGGCTTC (((.(((....))))))	-15.6 kcal/mol	48.7 °C
GAAGGCGAAAGCCACTTC ((((((....)))..)))	-13.1 kcal/mol	40.6 °C
GAAGGCGAAAGCCATTC ((((((....))).)))	-10.4 kcal/mol	39.7 °C
GAAGGCGAAAGCCTATTC ((((((....)))..)))	-8.36 kcal/mol	32.1 °C
GAAGGCGAAAGCCTGTTC ((((((....)))..)))	-9.93 kcal/mol	47.9 °C
GAAGGCGAAAGCCTTTC ((((((....))).)))	-10.6 kcal/mol	53.7 °C
GAAGGCGAAAGCCTTTTC ((((((....)))..)))	-11.1 kcal/mol	51.3 °C
GAAGGGGGAAACCCCTTC (((((((....)))))))	-37 kcal/mol	61.5 °C
GAAGGGGGAAACCCTTTC (((.(((....))).)))	-18.7 kcal/mol	41.1 °C
GAAGGTGGAAACGCTTTC (((.(.(....).).)))	-9.77 kcal/mol	24.2 °C
GAAGTACGAAAGTATTC (((.(((....))))))	-10.4 kcal/mol	27.1 °C
GAAGTAGCGAAAGCTTTC (((..(((....))))))	-9.46 kcal/mol	30.3 °C
GAAGTCCGAAAGGAGTTC (((.(((....))).)))	-33.7 kcal/mol	55.2 °C
GAAGTCGGAAACAACTTC (((((.(....).)))))	-27.2 kcal/mol	33.4 °C
GAAGTGGGAAACCACTTC (((((((....)))))))	-45.4 kcal/mol	59.9 °C
GAATAACGAAAGTTTTC (((.(((....))))))	-13.7 kcal/mol	29.7 °C
GAATACCCGAAAGGGTTC (((..(((....))))))	-7.33 kcal/mol	33 °C
GAATACGAAAGTATGTTC ((((((....)))..)))	-14.2 kcal/mol	32.3 °C
GAATAGCGAAAGCTCTTC (((.(((....))).)))	-19.4 kcal/mol	38.7 °C
GAATAGGGAAACCCATTC ((((.((....)).))))	-17.1 kcal/mol	29.5 °C
GAATATGGAAACATATTC (((((((....)))))))	-35.1 kcal/mol	48.1 °C
GAATCAGAAATGATTC ((((((....))))))	-32.9 kcal/mol	45.6 °C

Sequence	folding enthalpy [1]	Tm [2]
GAATCAGGAAACTGATTC (((((((....)))))))	-42.6 kcal/mol	55.8 °C
GAATCCCCGAAAGGGTTC (((..(((....))))))	-14.4 kcal/mol	31 °C
GAATCCGAAAGGAGATTC ((((((....)))..)))	-18.7 kcal/mol	36.4 °C
GAATCCGAAAGGAGGTTC ((((((....)))..)))	-10.9 kcal/mol	26.2 °C
GAATCCGAAAGGATCTTC ((((((....)))..)))	-24.5 kcal/mol	51.3 °C
GAATCGCGAAAGCGTTTC (((.(((....))).)))	-21.9 kcal/mol	46.2 °C
GAATCGGAAACGATTC ((((((....))))))	-36.1 kcal/mol	55.7 °C
GAATCGGGAAACCGATTC (((((((....)))))))	-40.8 kcal/mol	63.6 °C
GAATGACGAAAGTCCTTC (((.(((....))).)))	-26.7 kcal/mol	38.5 °C
GAATGACGAAAGTCTTC (((.(((....))))))	-16.6 kcal/mol	34.6 °C
GAATGACGAAAGTCTTTC (((.(((....))).)))	-25.6 kcal/mol	44.6 °C
GAATGAGGAAACTCACTC ((.((((....)))).))	-11.2 kcal/mol	26 °C
GAATGCGAAAGCAATTC ((((((....))).)))	-18.7 kcal/mol	48.4 °C
GAATGCGAAAGCATTTTC ((((((....)))..)))	-14.6 kcal/mol	49 °C
GAATGCGGAAACACATTC (((((.(....).)))))	-32.6 kcal/mol	39.8 °C
GAATGCGGAAACGTATTC ((((.((....)).))))	-35.2 kcal/mol	47.6 °C
GAATGGCGAAAGCCTTC (((.(((....))))))	-11.9 kcal/mol	41.1 °C
GAATGGGGAAACCCATCC (.(((((....))))).)	-12.7 kcal/mol	36.5 °C
GAATGTGGAAACACACTC ((.((((....)))).))	-11.6 kcal/mol	29.8 °C
GAATGTGGAAACACATTC (((((((....)))))))	-38.6 kcal/mol	59.4 °C
GAATTAGGAAACCAATTC (((((.(....).)))))	-10.8 kcal/mol	27.7 °C
GAATTAGGAAACTGATTC ((((.((....)).))))	-19.8 kcal/mol	33.7 °C
GAATTTGGAAACAGATTC ((((.((....)).))))	-25.2 kcal/mol	33.3 °C

Sequence	folding enthalpy [1]	Tm [2]
GACAAACGAAAGTTGGTC (((.(((....))).)))	-29.9 kcal/mol	49.6 °C
GACAAAGGAAACCTTGTC (((((.(....).)))))	-29.5 kcal/mol	36.4 °C
GACAACCGAAAGGTAGTC (((.(((....))).)))	-33 kcal/mol	51.3 °C
GACAACGAAAGTTGCGTC ((((((....)))..)))	-12.1 kcal/mol	40.6 °C
GACAACGCGAAAGCGGTC (((..(((....))))))	-13.7 kcal/mol	44.9 °C
GACAACGGAAACATTGTC (((((.(....).)))))	-26.3 kcal/mol	34.6 °C
GACAAGCGAAAGCTGGTC (((.(((....))).)))	-32.4 kcal/mol	56.4 °C
GACAAGCGAAAGCTGTC (((.(((....))))))	-23.1 kcal/mol	56 °C
GACAAGGGAAACCTTGTC (((((((....)))))))	-40.4 kcal/mol	59.4 °C
GACACAGAAATGTGTC ((((((....))))))	-28.5 kcal/mol	56.5 °C
GACACAGGAAACCGTGTC (((((.(....).)))))	-41.1 kcal/mol	48.4 °C
GACACCACGAAAGTGGTC (((..(((....))))))	-6.51 kcal/mol	39 °C
GACACCCGAAAGGGCGTC (((.(((....))).)))	-36.7 kcal/mol	58.9 °C
GACACCGAAAGGTACGTC ((((((....)))..)))	-14.1 kcal/mol	35.8 °C
GACACCGAAAGGTTAGTC ((((((....)))..)))	-20.4 kcal/mol	37.5 °C
GACACCGGAAACAGTGTC (((((.(....).)))))	-28.8 kcal/mol	44.3 °C
GACACGCCGAAAGGCGTC (((..(((....))))))	-6.56 kcal/mol	33.8 °C
GACACTGGAAACAATGTC ((((.((....)).))))	-33.6 kcal/mol	31.9 °C
GACACTGGAAACAGTGTC (((((((....)))))))	-37 kcal/mol	66 °C
GACACTGGAAACGGTGTC (((((.(....).)))))	-38.8 kcal/mol	52.9 °C
GACAGACGAAAGTCGGTC (((.(((....))).)))	-36.2 kcal/mol	59.6 °C
GACAGAGCGAAAGCTGTC (((..(((....))))))	-18.3 kcal/mol	46.7 °C
